# High-throughput results from PubChem.
# CHT inh = inhibits the human high affinity choline transporter; CHT-expressing cells, membrane potential dye, choline response; stronger effect = lower value; B-score at 10 µM; hit rate 0.86% among 310,000; AID 488975;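 active = B-score over 3 SD under the library average, and starting fluorescence ratio not unusually high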;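 also: choline stimulus applied at its EC90 after an EC20 pre-addition; B-score computed on integrated fluorescence ratio after choline addition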
# Target sequence (Q9GZV3 whole entry, looked up): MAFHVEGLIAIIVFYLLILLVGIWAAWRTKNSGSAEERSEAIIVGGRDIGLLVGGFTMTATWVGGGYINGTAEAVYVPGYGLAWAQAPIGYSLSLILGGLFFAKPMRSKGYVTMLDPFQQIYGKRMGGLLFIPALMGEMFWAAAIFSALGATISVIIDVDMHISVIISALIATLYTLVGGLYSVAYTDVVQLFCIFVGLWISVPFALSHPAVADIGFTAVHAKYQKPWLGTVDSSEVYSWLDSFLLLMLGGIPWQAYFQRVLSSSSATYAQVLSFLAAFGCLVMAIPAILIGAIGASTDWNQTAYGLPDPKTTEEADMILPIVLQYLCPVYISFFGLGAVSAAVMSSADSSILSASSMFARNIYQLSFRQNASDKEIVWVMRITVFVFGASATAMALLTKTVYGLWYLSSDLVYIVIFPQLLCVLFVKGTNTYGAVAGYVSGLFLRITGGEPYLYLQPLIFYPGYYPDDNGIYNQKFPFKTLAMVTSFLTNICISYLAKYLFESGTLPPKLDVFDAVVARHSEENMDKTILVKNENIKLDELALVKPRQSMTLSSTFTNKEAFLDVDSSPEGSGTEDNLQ
# CHT allo act = human CHT allosteric activation. CHT-expressing cells, membrane potential dye, choline EC20; stronger effect = higher value; LV-AA mutant CHT in HEK293 cells. B-score at 10 µM. hit rate 0.49% among 310,000. AID 488977;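 active = initial fluorescence not abnormally high and integrated response B-score, plate-corrected, over 3 SD above library mean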
# T cell modulator = modulates CD8 T cell binding to vesicles | 2C CD8+ T cell-vesicle binding, flow cytometry; stronger effect = lower value | response (vesicle binding), % at 7 µM | hit rate 0.068% among 330,000 | AID 2052;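 active = response, share of CD8 T cells binding vesicles, and their 90th percentile fluorescence all below set limits, cut at about 80% in these data, passing the limit was not always enough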;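 also: values below 100% mean blocked vesicle binding to the CD8+ T cells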
#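 Also added: QL9-peptide-loaded Drosophila micro-vesicles bearing Ld, ICAM-1 and B7-1; Test system: purified 2C TCR transgenic mouse naive CD8+ T cells; Measured by: cytometric PE anti-B7-1 and Alexa647 anti-CD8 signals after 1% paraformaldehyde fixation; Timing: binding step 1.5 h, 37 °C, antibody labelling 20 min, ice.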
# VLA-4 inh = inhibition in a human VLA-4 binding assay. P13612. VLA-4 expressing cells, ligand binding flow cytometry. inhibition, % (about 7 µM as worked out from the volumes in the protocol). hit rate 0.2% among 330,000; in the data active = inhibition above about 50%
# CHT activ conf = human CHT activation, confirmatory screen; CHT-expressing cells, membrane potential dye fluorescence (FDSS); % of choline EC20–EC90 response window; HEK293 expressing CHT LV-AA mutant; choline added at its EC20; AID 504833; shares compounds with CHT allo act; activation, % at 10 µM; hit rate 91% among 2,500;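 active = primary screen active, with duplicate mean activation above negative control mean plus 3 SD, cut at about 11% in these data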
# HEK293 MP dye = CHT activator counter-screen hit in parental HEK293 cells. hit rate 62% among 2,500. membrane potential dye fluorescence (FDSS); measured after EC20 choline addition. ratio readout change at 10 µM, hits read low. shares compounds with CHT allo act;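 active = duplicate-averaged ratio beyond 3 SD from buffer wells, up or down, though filed actives are nearly all decreases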
# * marks the source's active call; other numbers are inactive results; i = inactive; nt = no result given. An excerpt weighted towards active compounds, which were near 1.5% of everything screened.
SMILES,CHT inh,CHT allo act,T cell modulator,VLA-4 inh,CHT activ conf,HEK293 MP dye
CCCCN(Cc1ccco1)C(=O)C1CCCN(c2ncnc3c2nc2n3CCCCC2)C1 (centres undefined),i,i,202,-2,18*,i
Cc1cc(C(=O)Nc2cccc3c2O[C@@H](CN(C)S(C)(=O)=O)[C@H](C)CN([C@@H](C)CO)C3=O)n(C)n1,nt,nt,156,5,nt,nt
COc1ccc(N2CCN(C(=S)NC(C)c3ccccc3)CC2)cc1 (centres undefined),i,i,961,8,nt,nt
OCCOc1ccc(CN2CCN(CCCc3ccccc3)C(CCO)C2)cc1 (centres undefined),i,i,224,7,nt,nt
O=C(NC(Cc1ccccc1)C(=O)O)/C(=C\c1ccccc1)NC(=O)c1ccc(Br)o1 (centres undefined),i,i,176,-8,nt,nt
CCCCCOc1ccc(C(C)(O)C(CN2CCOCC2)c2ccccc2)cc1 (centres undefined),i,i,197,15,nt,nt
O=C(/C=C/c1c(F)cccc1Cl)Nc1ccncc1,i,i,449,23,nt,nt
COc1ccc2nc(C)cc(N3CCOCC3)c2c1,i,i,190,4,68*,-81*
Clc1cncc(Cl)c1N/N=C/c1ccncc1,i,i,367,-1,51*,-53*
Cc1ccccc1S(=O)(=O)Nc1nc2ccccc2nc1NCCO,i,i,167,1,nt,nt
Cc1ccc(-c2nnc(N3CCCCC3)c3ccccc23)cc1,i,i,194,-8,nt,nt
COc1ccc2c(O)c(-c3c(C)cc(C)cc3C)c(=O)[nH]c2c1,i,i,335,-24,nt,nt
Oc1ccc(-c2nc3cnccn3c2Nc2ccc3c(c2)OCCO3)cc1,i,8.3*,i,-15,6,i
COc1ccccc1CN1CCC(CNS(=O)(=O)c2cc(-c3onc(C)c3C)ccc2OC)CC1,i,i,701,13,39*,-48*
COc1ccc(Oc2nc3c(c(=O)n(C)c(=O)n3C)n2Cc2ccccc2)cc1,i,i,219,-6,nt,nt
Cc1cc(OC(C)C(=O)NCCN2CCOCC2)c2c(C)c(C)c(=O)oc2c1 (centres undefined),i,i,268,14,58*,-56*
O=C(CCc1nc2ccccc2c(=O)[nH]1)Nc1nnc(SCc2ccc(F)cc2)s1,i,i,347,-4,nt,nt
Cc1cc(C)n2nc3nc4c(cc3c2n1)CCCC4,i,7*,480,-5,41*,-47*
O=C(Nc1ccccc1F)C1CCCN1S(=O)(=O)c1cccc2nsnc12 (centres undefined),i,i,321,5,nt,nt
CCCCC(=O)Nc1cc2nn(-c3ccc(OC)cc3)nc2cc1C,i,i,482,10,nt,nt
O=C(NC1=NCCS1)c1cccc2ccccc12,i,i,263,12,nt,nt
CC(C)C(=O)N1CCN(c2ccccc2NC(=O)c2ccc([N+](=O)[O-])o2)CC1,i,11*,280,7,39*,i
CC1(C)CC(NC(=O)COc2ccc3ccc(=O)oc3c2)CC(C)(C)N1,i,i,441,14,nt,nt
Cc1ccc2nc(C)cc(NCCO)c2c1,i,8.7*,333,1,53*,-67*
CCn1cc(Cl)c(C(=O)Nc2nc3ccccc3n2CCN2CCCCC2)n1,i,9.6*,663,-16,53*,-67*
C=CCOC(=O)c1ccc(-n2cncn2)nc1,i,i,558,-4,21*,i
NNC(=O)c1cccn(Cc2cccc(C(F)(F)F)c2)c1=O,i,i,192,14,nt,nt
Cc1cccc(-n2c(=O)c3ccccc3n3c(=S)[nH]nc23)c1C,i,i,183,11,nt,nt
Cc1cc(C)n2c(Br)c(CN3CCCC(C)C3)nc2n1 (centres undefined),i,6.6*,378,17,29*,-51*
